In the library only some 4.6% were active in any assay of this set; here they are far more common.
FAS TE block: FAS thioesterase domain inhibitors, primary screen, biochemical, fluorescence intensity, uHTS | Fatty acid synthase (Homo sapiens), P49327 | 360,000 tested, 0.67% active | inhibition, % at 15 µM | recombinant FAS-TE, OMFH fluorogenic substrate, fluorescence endpoint;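 active = compounds whose normalised, plate-corrected inhibition of enzyme fluorescence in the single-dose primary screen is 50% or more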;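 also: 0% = DMSO with enzyme and 100% = substrate without enzyme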
UCH37 DUB inh: inhibitors of human UCH37 deubiquitinase, primary screen, biochemical, Ub-AMC cleavage, fluorescence | Ubiquitin carboxyl-terminal hydrolase isozyme L5 (Homo sapiens), Q9Y5K5 | purified proteasome/UCH37 | inhibition, % (test concentration not listed) | 330,000 tested, 0.33% active;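 active = mean inhibition over replicate wells above about 20%, limit read from the data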;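 also: 0% = compound-free wells with enzyme and 100% = wells lacking proteasome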
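Signal – fluorescence, ex 355 nm, em 460 nm · System – Proteasome-bound UCH37 · Input – 0.15 nM proteasome as dispensed · Timing – 30 min preincubation with enzyme, 25 min cleavage at room temperature · Read-out basis – percent inhibition of cleavage signal versus uninhibited and no-proteasome wells · Medium – Tris-HCl pH 7.4 with ATP-MgCl2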
HDAC3 inhib: HDAC3 deacetylase inhibitors, primary screen, biochemical, fluorescence, cell-free homogeneous | recombinant HDAC3, fluorogenic peptide/trypsin coupled | inhibition, % at 8.3 µM | 320,000 tested, 0.15% active; in the data active = inhibition above about 26%, passing the limit was not always enough; inconclusive = no clear call, values can overlap the other calls
Rtt109 HAT inh: inhibitors of C. albicans Rtt109/Vps75 HAT, primary screen, biochemical, ThioGlo CoA-SH fluorescence, plate reader | Histone acetyltransferase RTT109 (Candida albicans (strain SC5314 / ATCC MYA-2876)), … | inhibition, % at 34.9 µM | AID 540336, 2011 | 330,000 tested, 0.16% active | purified Rtt109/Vps75, 4 h;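 active = inhibition of at least 50% in every replicate; inconclusive = best replicate reaches 50% inhibition but some replicates fall short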
Target sequence (Q5AAJ8 whole entry, looked up): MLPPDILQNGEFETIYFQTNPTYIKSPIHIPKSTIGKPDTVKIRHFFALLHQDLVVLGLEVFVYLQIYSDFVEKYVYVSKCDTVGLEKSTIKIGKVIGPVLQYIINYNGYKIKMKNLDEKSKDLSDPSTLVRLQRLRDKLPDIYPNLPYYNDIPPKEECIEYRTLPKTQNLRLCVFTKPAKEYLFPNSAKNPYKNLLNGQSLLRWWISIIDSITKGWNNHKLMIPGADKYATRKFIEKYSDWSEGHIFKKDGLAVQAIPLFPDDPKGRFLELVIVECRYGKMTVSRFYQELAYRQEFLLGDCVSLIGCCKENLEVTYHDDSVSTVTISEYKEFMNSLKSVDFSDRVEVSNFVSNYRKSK
ALR inh: inhibitors of human ALR sulfhydryl oxidase, primary screen, biochemical, H2O2 detection, HRP-luminol luminescence, single point. purified ALR, DTT oxidation. inhibition, % (concentration not given with the values). 290,000 tested, 3.8% active. AID 485317, 2010;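 active = mean replicate inhibition above about 79%, with every replicate also reaching it, limit read from the data; inconclusive = only one of the two criteria met; inactive = mean below limit and not every replicate reaching it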
Target sequence (P55789 whole entry, looked up): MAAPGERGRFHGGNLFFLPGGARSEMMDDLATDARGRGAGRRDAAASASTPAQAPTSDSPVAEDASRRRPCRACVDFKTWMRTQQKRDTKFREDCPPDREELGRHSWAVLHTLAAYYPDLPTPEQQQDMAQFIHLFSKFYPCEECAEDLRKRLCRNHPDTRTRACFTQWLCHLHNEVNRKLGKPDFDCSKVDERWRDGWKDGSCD
PfM18AAP inh: PfM18AAP inhibitors, malaria aminopeptidase, primary screen, biochemical, QFRET, recombinant enzyme; H-Glu-NHMec fluorogenic cleavage; inhibition, % at 7.35 µM; 290,000 tested, 1.2% active;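 active = inhibition above the campaign mean inhibition over all tested compounds plus 3 SD, cut at about 28% in these data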;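 also: 0% = plate median of test compound wells and 100% = 2 mM ZnCl2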
FAS-TE inh conf: FAS thioesterase domain inhibitors, confirmation, biochemical, fluorescence intensity, single concentration; shares compounds with FAS TE block; recombinant FAS-TE, OMFH fluorogenic substrate; inhibition, % at 15 µM; 2,300 tested, 45% active;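 active = compounds inhibiting the enzyme by at least 50% at 15 µM in any one of the replicates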;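 also: 0% = enzyme with DMSO only and 100% = wells lacking enzyme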
The depositor's hits bear a star; ? = inconclusive; . = no result given.

SMILES	FAS TE block	UCH37 DUB inh	HDAC3 inhib	Rtt109 HAT inh	ALR inh	PfM18AAP inh	FAS-TE inh conf
COC(=O)NN=Cc1cc([N+](=O)[O-])cc(Br)c1O	.	5	.	.	.	.	.
CN(C(=O)c1ccc(NC(=O)Cc2ccc(NC(=O)C3CCCN(S(=O)(=O)c4cccc([N+](=O)[O-])c4)C3)cc2)cc1)C1CCCC1 (stereo unspecified)	66*	4	.	18	.	.	-3
Cc1ccc(OCCNC(=O)CNC(=O)c2ccc(Cl)c([N+](=O)[O-])c2)cc1	62*	.	1	2	-1	.	54*
C#CCN(C[C@H]1[C@H](OC(=O)Nc2cccs2)[C@H](OC(=O)Nc2cccs2)C[C@H]2C(=O)N(c3ccccc3)C(=O)[C@@H]12)S(=O)(=O)c1ccc(C)cc1	54*	.	.	.	.	.	16
O=C(OC(c1ccccc1)c1nccc2ccccc12)c1cc([N+](=O)[O-])cc([N+](=O)[O-])c1 (stereo unspecified)	50*	2	-3	7	-18	-3	43
Cc1cccc(C(=O)Oc2ccccc2/C=N/NC(=O)c2ccc(NC(=O)C(C)(C)C)cc2)c1	66*	.	1	5	.	3	18
Cc1csc(=NC(=S)Nc2ccccc2)n1C	.	5	.	.	.	.	.
COc1ccccc1NCC(=O)NN=C/C=C/c1ccccc1	.	2	.	.	.	.	.
Cc1cc(C)n(-c2cc(N3CCN(S(=O)(=O)c4ccc(Br)cc4)CC3)ccc2[N+](=O)[O-])n1	51*	1	-2	2	-1	1	12
CC(NC(=O)c1cc([N+](=O)[O-])cc([N+](=O)[O-])c1)c1ccc(-n2ccnc2)cc1 (stereo unspecified)	59*	3	-6	7	-69	12	72*
COc1ccc2c(c1)OC[C@H]1[C@H]2N2C(=O)c3cc(F)ccc3NC(=O)[C@@]2(C)[C@H]1c1ccccc1	74*	.	9	6	1	.	2
Cc1ccc2c(c1)[C@H]1[C@H](CO2)[C@H](c2ccccc2)[C@]2(C)C(=O)Nc3cc(F)c(F)cc3C(=O)N12	76*	0	5	2	0	.	21
FC(F)(F)c1cccc(N2CCN(C(=S)NC3CCCCC3)CC2)c1	51*	2	3	8	2	-2	28
O=C(Cc1ccccc1)NCC(=O)NN=Cc1cccnc1	.	2	.	.	.	.	.
Cc1cc([N+](=O)[O-])nn1Cc1ccc(C(=O)NN=Cc2ccc(F)cc2)cc1	.	5	.	.	.	.	.
Cc1ccc2cc(C=NNc3ccc(C(=O)O)cc3)c(Cl)nc2c1	.	3	.	.	.	.	.
O=C(NN=Cc1ccc(Cl)cc1)c1sccc1-n1cccc1	.	2	.	.	.	.	.
CC(C)(C)C(=O)Nc1ccc(C(=O)N/N=C/c2ccccc2OC(=O)c2ccc(Cl)cc2)cc1	76*	.	4	-3	-6	-1	12
CC(=NNC(=O)c1cccs1)c1ccc2c(c1)OCO2	.	-13	.	.	.	.	.
CC(=NNC(=O)c1ccc2c(c1)OCO2)c1ccc2c(c1)OCO2	.	7	.	.	.	.	.
CSC(=Nc1ccccc1)N=C(SCc1ccccc1)N(C)C	84*	.	.	-2	.	.	90*
CCOC1=C2[C@@H](CN(S(=O)(=O)c3ccc(C)cc3)[C@H]2c2ccc(CC)cc2)[C@H]2C(=O)N(c3ccccc3)C(=O)[C@H]2C1	50*	.	.	.	.	.	10
CC(=NOCC(=O)OCC(=O)N(Cc1ccccc1)C(C)(C)C)c1ccc2c(c1)OCO2	.	3	.	.	.	.	.
COc1ccc([N+](=O)[O-])cc1/C=N/NC(=O)CNC(=O)c1cccc(F)c1	70*	.	2	7	4	5	75*
Cc1sc2ncnc(N3CCC(C(=O)Nc4sc5c(c4C(N)=O)CCC(C)C5)CC3)c2c1C (stereo unspecified)	66*	-7	-3	2	-4	.	-1
SMILES	FAS TE block	UCH37 DUB inh	HDAC3 inhib	Rtt109 HAT inh	ALR inh	PfM18AAP inh	FAS-TE inh conf
CCOC(=O)c1c(NC(=O)CSc2nc3ccccc3o2)sc(C)c1C	27	3	1	-3	3	1	.
COc1cccc(C=NNc2snc(SC)c2C#N)c1O	.	-2	.	.	.	.	.
CC(=O)OCCNc1cc(Sc2nc3ccccc3[nH]2)c2nonc2c1[N+](=O)[O-]	76*	12	3	70*	96*	-62	72*
CC(C=NO)Cc1ccc2c(c1)OCO2 (stereo unspecified)	.	0	.	.	.	.	.
O=C(COC(=O)C1CCCCC1)Nc1cc([N+](=O)[O-])ccc1F	63*	5	11	2	0	-11	69*
O=S1(=O)c2ccccc2N=NN1Cc1ccc(Cl)cc1	1	2	-7	1	-1	12	.
O=C(Nn1c(-c2ccc(Br)cc2)nc2ccccc2c1=O)c1ccc([N+](=O)[O-])cc1	65*	2	-1	5	40	0	45*
NC(=S)Nc1cc(Cl)cc(Cl)c1	2	1	1	.	.	-1	.
O=C(NCc1ccc(Cl)cc1)C1=Cc2cc(Cl)ccc2OC1	64*	3	12	-3	-2	-13	40
O=C(CC12CC3CC(CC(C3)C1)C2)NCC(=O)OCc1cc(=O)oc2ccc3ccccc3c12	55*	-26	-7	.	3	-5	15
Clc1ccc(N2CCN(N=Cc3cccnc3)CC2)cc1	.	0	.	.	.	.	.
C[C@@H]1CCCCO[C@H](CN(C)Cc2ccc(Cl)c(Cl)c2)[C@H](C)CN([C@@H](C)CO)C(=O)c2cc(NC(=O)Nc3ccc(F)cc3)ccc2O1	29	.	.	.	.	.	.
N#CC1=C2SCN(Cc3ccccc3)CN2C(=O)CC1c1ccccc1F (stereo unspecified)	-7	7	?	16	-25	26	.
C=CCc1cccc(C=NNC(=O)C(=O)Nc2ccc(C)cc2)c1O	.	0	.	.	.	.	.
COc1ccc(S(=O)(=O)N2CCOCC2)cc1NC(=O)c1cccc2c(=O)c(C)c(-c3ccccc3)oc12	93*	-9	-3	-24	0	1	27
Cc1cccc([C@@H]2[C@@H]3C(=O)N(Cc4ccccc4)C(=O)[C@@H]3[C@]3(C)C(=O)N(c4cccc(Cl)c4)C(=O)N23)c1	23	5	-9	-4	1	5	.

Assay outcomes from PubChem.
